Entries after “also recorded” stand apart in the source; their conditions may differ.

Data set [1] relates to TR146 cells. In words: Western blotting of phospho-MKP1 and c-Fos induction. The class given is cell-based, human. The following applies: for Induction of p-MKP1 and c-Fos by peptide fragments: 15 µM, 2 h, individually or in combination; for Induction of p-MKP1 and c-Fos: serum-free DMEM, 2 h post-stimulation, Western blot, Ece1-I-VIII incubated at 1.5 – 70 µM (Fig. 2a: 1.5 µM). The essentials:
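Serum-starved TR146 cells treated for 2 h in serum-free DMEM, then lysed on ice for 30 min in modified RIPA buffer (pH 7.4) with protease and phosphatase inhibitors. 20 µg protein resolved on 12% SDS-PAGE and transferred to nitrocellulose. Blots probed for phospho-MKP1 and c-Fos (primary 1:1000, HRP secondary 1:10,000), detected by chemiluminescence. α-actin used as loading control.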
A general note: In western blotting, separated proteins are transferred to a membrane and probed.

Data set [2] has as its system TR146 cells. In words: Cell damage assay. The class given is cell-based, human. The following applies: for Damage of epithelial cells (LDH release) by peptide fragments: 70 µM, 24 h, individually or in combination; for Induction of damage (LDH release): Ece1-I-VIII at 70 µM (Fig. 2b). The essentials:
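Confluent TR146 cells serum-starved overnight, then exposed to test peptides for 24 h in serum-free DMEM. Culture supernatants assayed for lactate dehydrogenase activity with a colorimetric cytotoxicity kit. Activity quantified against a recombinant porcine LDH standard curve.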
For orientation: Release of lactate dehydrogenase indicates damage to the cell membrane.

For data set [3], the system named is TR146 cells. In words: Cytokine determination in culture supernatants. The class given is cell-based, human. Conditions: for Induction of cytokines (G-CSF) by peptide fragments: 15 µM, 24 h, individually or in combination.
The nature of data set [4]: FRET intercalation into phospholipid liposomes. Conditions: phospholipid liposomes (DOPC with or without cholesterol), 100 mM KCl, 5 mM HEPES, pH 7.0. Summed up:
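Probe-dilution FRET assay. Phospholipid liposomes carried 1% (mol/mol) each of donor NBD-PE and acceptor rhodamine-PE. Lipids were dried from chloroform, taken up in 100 mM KCl, 5 mM HEPES, pH 7.0, and tip-sonicated. They then went through three 30 min cycles of 60°C heating and 4°C cooling and were held at 4°C for at least 12 h. After test peptide addition, intercalation was read as the rise in the donor (531 nm) to acceptor (593 nm) intensity ratio.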

Data set [5] is described as follows: Impedance spectroscopy of tethered bilayer lipid membranes. The following applies: tBLMs, DOPC with or without cholesterol, 100 mM KCl, 5 mM HEPES, pH 7.0, room temperature. Summed up:
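tBLMs (10% tethering, 90% spacer lipids) were formed by solvent exchange from 3 mM lipid in ethanol, then buffered in 100 mM KCl, 5 mM HEPES, pH 7.0. Membranes were rinsed three times with buffer. Conductance and capacitance were recorded for 20 min before test peptide was injected at various concentrations, all at room temperature. Concentration-dependent conductance changes were averaged.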

Data set [6] has as its system TR146 cells. Description: Calcium flux. Conditions: Fura-2, readings up to 3 h. The class given is cell-based, human. The essentials:
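Confluent TR146 monolayers loaded for 1 h at 37°C/5% CO2 with Fura-2 (2.5 mM stock in Pluronic F-127/DMSO) plus probenecid in HEPES-buffered saline (2 mM CaCl2, 10 mM glucose, pH 7.4). Dye then replaced by saline. Baseline read for 10 min at excitation 340 nm/emission 520 nm. Peptides added at different concentrations. Cytosolic calcium expressed as a fluorescence ratio.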
(In general: Calcium assays in cells follow changes in intracellular calcium, usually with a dye or a luminescent sensor.)

A short description of the next data set: Planar lipid bilayers. The following applies: 5 mM HEPES, 100 mM KCl, pH 7.0, 37°C, Ece1-III62–93 0.125 µM (DOPC), Ece1-III62–92K 4 µM. The essentials: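 Montal-Mueller planar bilayers were bathed in 5 mM HEPES, 100 mM KCl, pH 7.0 (specific conductivity 17.2 mS/cm) at 37°C. Test peptide was added and membrane current was recorded for permeabilization events up to rupture.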

Data set [7] can be described thus: Circular dichroism spectroscopy. The class given is physicochemical. Conditions: 15 µM peptide, 100 mM KCl, 5 mM HEPES, pH 7. Summed up:
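Peptide at 15 µM in 100 mM KCl, 5 mM HEPES, pH 7.0, in a 1.0 mm quartz cuvette, run at 25°C and 40°C. Spectra are the average of four scans, collected at 1 nm intervals with 2 nm bandwidth.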

Data set [8] deals with TR146 cells. In words: Whole cell patch clamp. The class given is cell-based, human. Conditions: membrane potential −60 mV, room temperature. Summed up: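 TR146 cells cultured 48 h and recorded at 10–30% confluence while superfused with modified Krebs solution (pH 7.4). Pipettes 5–7 MΩ, filled with potassium acetate/KCl/HEPES/EGTA solution (free Ca2+ 40 nM). Current-voltage curves from 1 s steps, −100 to +50 mV. Treatments added to superfusate at final concentration, with vehicle controls and an ionomycin positive control. Cells analysed counted per condition.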

In data set [9] the test system is TR146 cells. Description: Transcription factor. The class given is cell-based, human. Conditions: 3 h post-stimulation, sub-lytic concentrations. The essentials: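 Serum-starved TR146 cells treated for 3 h in serum-free DMEM. Nuclear proteins recovered by differential lysis. 5 µg nuclear extract assayed for c-Fos DNA binding by plate-based transcription factor ELISA. Results expressed as fold-change in A450nm relative to resting cells.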

In another data set the test system is red blood cells. In words: Hemolysis of red blood cells. The class given is cell-based. Conditions: not shown.
Data set [10] concerns multiple human epithelial cell types. In words: Direct lysis of epithelial cells. The following applies: not shown. The class given is cell-based.

Consider “Ece1-III86–93: C-terminal hydrophilic region of Ece1-III62–93 (KAFKGNKR; UniProt Q07730 86-93, looked up, fragment)”, for which, in the data set on TR146 cells [1], the “Induction of p-MKP1 and c-Fos by peptide fragments” value is reported as “Neither”. Also, in the data set on TR146 cells [2], the “Damage of epithelial cells (LDH release) by peptide fragments” value is reported as “Neither”. The “Induction of cytokines (G-CSF) by peptide fragments” value with TR146 cells [3] is “Neither”.
As for “Ece1-III62–85: N-terminal hydrophobic region of Ece1-III62–93”, the “Induction of p-MKP1 and c-Fos by peptide fragments” value with TR146 cells [1] is given as “Neither”. Further, in the data set on TR146 cells [2], the “Damage of epithelial cells (LDH release) by peptide fragments” value was “Neither”. The “Induction of cytokines (G-CSF) by peptide fragments” value in the data set with TR146 cells [3] is “Neither”.
As for “Ece1-III62–93AA: Ece1-III62–93 with C-terminal KR motif substituted to AA”, in data set [4], the “Intercalation into lipid membranes (FRET)” value is “did not affect membrane intercalation”. The “Induction of p-MKP1 and c-Fos” value in the data set with TR146 cells [1] is “still induced”. For the same substance, the “Induction of damage (LDH release)” value in the data set on TR146 cells [2] (24 h post-stimulation) was “significantly reduced”. For the same substance, the “Permeabilization of tethered lipid membranes (conductance)” value (from here on “Permeabilization”) in [5] is given as “significantly reduced”. In addition, the “Induction of G-CSF secretion” value in the data set on TR146 cells [3] (24 h post-stimulation) was “still induced”. Further, the “Calcium influx (intracellular calcium level)” value (“Calcium influx” for short) in the data set on TR146 cells [6] is reported as “significantly reduced”.
On to “SIIGIIMGILGNIPQVIQIIMSIVKAFKGNK [Ece1-III62–92K]”, for which the “Lesions induced in planar lipid membranes” value in the data set “Planar lipid bilayers” was “heterogeneous and transient lesions leading to membrane rupture”. Further, the “Intercalation into lipid membranes (FRET)” value in data set [4] is “induces”. In addition, the “Induction of p-MKP1 and c-Fos” value in the data set on TR146 cells [1] is recorded as “induces”. In the data set on TR146 cells [2] (24 h post-stimulation), the “Induction of damage (LDH release)” value is on record as “induces”. In addition, in data set [5], the “Permeabilization” value is given as “induces”. Besides, the “Secondary structure by circular dichroism” value in data set [7] was “α-helical”. Besides, in the data set on TR146 cells [3] (24 h post-stimulation), the “Induction of G-CSF secretion” value was “induces” and the “Induction of IL-1α secretion” value was “induces”. Moreover, the “Calcium influx” value in the data set with TR146 cells [6] was “induces”.
As for “SIIGIIMGILGNIPQVIQIIMSIVKAFKGNKR [Ece1-III62–93]”, in the data set with TR146 cells [8], the “Evoked current in epithelial cells (patch clamp)” value is “causes an inward current”. Further, in the data set “Planar lipid bilayers”, the “Lesions induced in planar lipid membranes” value was “heterogeneous and transient lesions leading finally to a rupture of the membrane”. The “Concentrations sufficient to induce c-Fos DNA binding” value in the data set on TR146 cells [9] was in the range of 1.5 to 15 µM. Besides, in data set [4], the “Intercalation into lipid membranes (FRET)” value is “able to efficiently intercalate; also recorded: slightly enhanced intercalation for pure DOPC”. Further, the “Induction of p-MKP1 and c-Fos” value with TR146 cells [1] is “induced”. Moreover, the “Hemolysis of red blood cells” value in the data set on red blood cells is “induce hemolysis of red blood cells”. For the same substance, in the data set on TR146 cells [2] (24 h post-stimulation), the “Concentrations required to induce damage (LDH release)” value worked out at 70 µM and the “Induction of damage (LDH release)” value was “induced”. Besides, in data set [10], the “Direct lysis of multiple human epithelial cell types” value was “directly lyse multiple human epithelial cell types”. Further, in [5], the “Permeabilization” value is “enhanced in the presence of cholesterol”. The “Secondary structure by circular dichroism” value in data set [7] is listed as “α-helical conformation”. In the data set with TR146 cells [3] (24 h post-stimulation), the “Concentrations required to induce damage-associated cytokine IL-1α” value came out at 70 µM, the “Concentrations required to induce damage-associated cytokine IL-6” value stood at 70 µM, the “Concentrations sufficient to induce G-CSF” value lay in the range of 1.5 to 15 µM and the “Concentrations sufficient to induce GM-CSF” value was 1.5 to 15 µM. In addition, the Induction of cytokines result in the data set with TR146 cells [3] (24 h post-stimulation, peptides 1.5 – 70 µM) was “induced”. The “Calcium influx” value in the data set with TR146 cells [6] is on record as “associated with calcium influx”.
